# Screening data as filed in PubChem BioAssay.
# UBC13 polyUb – UBC13 polyubiquitin chain formation inhibitors, primary screen, biochemical, TR-FRET, uHTS. inhibition, % at 20 µM. hit rate 0.47% among 330,000. AID 485273, 2010; in the data active means inhibition above about 45%, passing the limit was not always enough
# GSTO1 inh – inhibitors of recombinant GSTO1, primary screen, counter-screen for RBBP9 inhibitor project, biochemical, fluorescence polarization | Glutathione S-transferase omega-1 (Homo sapiens), P78417 | activity-based probe fluorescence polarization | inhibition, % at 5.96 µM | hit rate 1.1% among 300,000 | AID 1974, 2009;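 active means inhibition above the campaign mean inhibition plus 3 SD, cut at about 35% in these data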;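 further: 0% = GSTO1-1 with DMSO and 100% = wells lacking GSTO1-1 enzyme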
# PAD4 FP inh – human PAD4 inhibitors, primary screen, biochemical, fluorescence polarization, 1536-well format; Protein-arginine deiminase type-4 (Homo sapiens), Q9UM07; recombinant PAD4, RCA probe fluorescence polarization; inhibition, % at 6.36 µM; hit rate 0.41% among 330,000; AID 485272, 2010;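 active means percent inhibition above a cutoff equal to the mean of all tested compounds plus 3 SD, cut at about 15% in these data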;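 further: 0% = PAD4 with RCA probe and DMSO and 100% = probe without PAD4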
# Target sequence (Q9UM07 whole entry, looked up): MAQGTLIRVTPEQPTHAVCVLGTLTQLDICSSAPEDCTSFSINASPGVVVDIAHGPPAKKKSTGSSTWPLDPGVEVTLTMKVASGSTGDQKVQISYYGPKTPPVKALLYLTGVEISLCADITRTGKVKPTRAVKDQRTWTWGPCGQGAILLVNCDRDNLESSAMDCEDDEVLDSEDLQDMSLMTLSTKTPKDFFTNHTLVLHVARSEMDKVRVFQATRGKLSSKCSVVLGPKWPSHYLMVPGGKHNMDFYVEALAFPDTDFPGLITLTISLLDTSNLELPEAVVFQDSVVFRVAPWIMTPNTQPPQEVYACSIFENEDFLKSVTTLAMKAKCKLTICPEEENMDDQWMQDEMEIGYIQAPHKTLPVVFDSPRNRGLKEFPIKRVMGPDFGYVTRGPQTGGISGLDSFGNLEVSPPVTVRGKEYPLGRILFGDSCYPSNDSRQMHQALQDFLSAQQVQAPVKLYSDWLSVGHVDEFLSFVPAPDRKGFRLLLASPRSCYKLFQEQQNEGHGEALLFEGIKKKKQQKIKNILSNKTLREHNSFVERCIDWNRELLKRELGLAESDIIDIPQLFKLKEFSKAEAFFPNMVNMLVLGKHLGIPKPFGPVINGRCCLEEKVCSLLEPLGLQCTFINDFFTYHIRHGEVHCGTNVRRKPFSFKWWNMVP
# SUMO HTRF inh – inhibitors of in vitro SUMOylation cascade, primary screen, biochemical, HTRF, uHTS. SUMO-conjugating enzyme UBC9 (Homo sapiens), P63279. inhibition, % at 35 µM. AID 2006, 2009. HTRF SUMOylation assay, SAE1/SAE2 + UBC9. hit rate 0.36% among 290,000; in the data active means inhibition above about 50%, passing the limit was not always enough
# Rin1 Abl inh – inhibitors of Rin1-Abl protein binding, primary screen, biochemical, TR-FRET; AID 588664, 2011; inhibition, % at 7.35 µM; Tyrosine-protein kinase ABL1 (Homo sapiens) + Ras and Rab interactor 1 (Homo sapiens), …; hit rate 0.4% among 360,000; in the data active means inhibition above about 5%, passing the limit was not always enough
# Apaf1 inhib – inhibitors of human Apaf-1 apoptosome, primary screen, biochemical, DEVD-Rh110 fluorescence, uHTS | hit rate 0.71% among 330,000 | reconstituted apoptosome caspase-3 activity | AID 489030, 2010 | Apoptotic protease-activating factor 1 (Homo sapiens), O14727 | inhibition, % at 20 µM; active means inhibition of at least 40% at 20 µM;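 further: plate controls were DMSO wells for no effect and DEVD-CHO caspase inhibitor wells for full effect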
#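 System – cell-free apoptosome with Apaf-1, procaspase-3 and caspase-9 · Buffer or medium – pH 7.5 Hepes buffer with CHAPS, BSA, DTT · Also added – cytochrome c with DEVD-Rh110 · Times – 30 min compound preincubation, 50 min activation, room temperature · Technique – Rh110 fluorescence intensity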
# An asterisk follows results filed as active; . = no result shown. Sampled rows, rich in hits. Any-hit rate of the full collection: about 2.2%.
SMILES,UBC13 polyUb,GSTO1 inh,PAD4 FP inh,SUMO HTRF inh,Rin1 Abl inh,Apaf1 inhib
NCCCCCc1cn([C@@H](CCC(=O)O)C(=O)NCCCCCCCCCCC(=O)N2CCNCC2)nn1,5,-5,0,.,6,-12
O=C1c2ccccc2OC2(C=Cc3ccccc3O2)N1Cc1ccccc1 (centres undefined),6,-3,3,-5,0,15
O=C(Nc1ccc2oc(-c3ccc4ccccc4c3)nc2c1)c1ccc2c(c1)OCCO2,-3,-17,-4,55*,-4,0
CN(CCCN1c2ccccc2CCc2ccccc21)CC(=O)c1ccc(Cl)cc1,39,3,0,.,.,44*
Cc1cc(C)nc(SCNC(=O)c2ccc(F)cc2)n1,-3,36*,1,0,-1,-5
Cc1cc(C)cc(-n2nnnc2-c2cn(C)nc2C(F)(F)F)c1,1,17,-1,-2,7.5*,15
Cc1ccccc1NC(=S)N=Nc1c(O)n(C)c2ccc(S(=O)(=O)N3CCOCC3)cc12,-14,36*,-6,9,-1,-1
CCC(CC)c1nnc(NC(=O)C2CC(=O)N(C3CCCC3)C2)s1 (centres undefined),2,3,0,2,-2,0
C#CCOCCOCCOCCNc1nc(N2CCN(C(=O)C(Cc3ccc(O)cc3)n3cc(C(N)CC(C)C)nn3)CC2)nc(N2CCN(C(=O)C(Cc3cc4ccccc4[nH]3)n3cc(C(N)C(C)CC)nn3)CC2)n1 (centres undefined),77*,-1,-4,-16,.,20
Cc1cc(NC(=O)CSc2nc3cc(C(=O)NCCCOC(C)C)ccc3c(=O)n2Cc2ccco2)no1,10,-15,1,50*,0,-19
CC(C)(C)c1ccc(COn2c(=O)c(-c3ccco3)[n+]([O-])c3ccccc32)cc1,-20,43*,-3,-5,0,16
COc1cc(-c2oc3cc(O)cc(O)c3c(=O)c2O[C@@H]2O[C@H](COC3O[C@@H](C)[C@H](O)[C@@H](O)[C@H]3O)[C@@H](O)[C@H](O)[C@H]2O)ccc1O (some centres undefined),-18,.,3,.,2,4
O=c1[nH]nc(Cc2ccc(-c3cccc(Cl)c3)o2)c2ccccc12,-3,-6,-6,2,2,13
COCCN1C(=S)N[C@@H](c2cccc(F)c2)C(C(=O)OC)=C1C,86*,5,1,-17,.,57*
CC(C)Cc1nnc(NC(=O)CSc2nc(O)c(-c3ccccc3)c(=O)[nH]2)s1,-8,71*,8,5,1,13
C#CCOCCOCCOCCNc1nc(N2CCN(C(=O)[C@H](C)n3cc(CCCN=C(N)N)nn3)CC2)nc(N2CCN(C(=O)[C@H](CCCCN)n3cc(CCCC)nn3)CC2)n1,.,.,.,18,.,.
Cc1ccc(C)c(C(O)c2ncc(-c3ccc4ccccc4c3)[nH]2)c1 (centres undefined),.,.,.,.,-7,.
Cc1ccc(S(=O)(=O)c2ccccc2)cc1S,-9,-25,36*,22,.,11
CC1=Nc2cccc3cccc(c23)N1C,-11,-1,-2,79*,-5,4
O=C(NN=C1CCCC1)c1cc(Cl)cc(Cl)c1O,11,-43,-6,1,5,4
O=C(Nc1ccn(CCCNCc2cccc3ccccc23)c(=O)n1)OCc1ccccc1,.,.,.,.,-2,.
O=C1CNC(=S)N1CCc1ccc(O)c(O)c1,0,60*,-3,-12,-2,-2
Cc1cc(=O)cc(C)n1-c1ccc(O)cc1,4,9,-1,-11,0,-5
O=C(COC(=O)c1cccnc1)c1ccc(Cl)c(Cl)c1,3,36*,-4,23,-1,5
O=C(N/N=C/c1c(O)ccc2ccccc12)c1ccc[n+](CCO)c1,-112,44*,2,1,-16,15
SMILES,UBC13 polyUb,GSTO1 inh,PAD4 FP inh,SUMO HTRF inh,Rin1 Abl inh,Apaf1 inhib
O=C(Nc1cccc(Cl)c1)Nc1nnc(-c2ccncc2)s1,-16,10,1,56*,-4,18
CS(=O)(=O)c1cccc(C(=O)NCc2ccc(F)cc2)c1,-3,0,0,14,3,5
NS(=O)(=O)c1cc(C(=O)NC2CCSc3ccccc32)ccc1Cl (centres undefined),-3,-115,-29,73*,1,4
CCOc1ccc(CCN2C(=S)N([C@@H](CC(C)C)CN3CCC[C@@H]3CN3C(=S)NC[C@@H]3CC(C)C)C[C@@H]2CC(C)C)cc1,.,.,.,.,6,.
COc1ccc2[nH]c3c(=O)n(CCCC(=O)NC4CCCCC4C)c(=S)[nH]c3c2c1 (centres undefined),-13,-1,-7,58*,0,0
Oc1ccc2c(c1)C1CCCC1(N1CCOCC1)O2 (centres undefined),-10,42*,3,13,3,2
Cc1cc(C)c2nc(NC(=O)C3CSC4(C)CCC(=O)N34)sc2c1 (centres undefined),6,.,2,.,0,17
O=C(NC1CCCc2c1cnn2-c1ccccc1F)c1ccccc1N1CCOCC1 (centres undefined),-1,-1,0,2,-2,12
Cc1ccc2c(Cl)cc(Cl)c(OCC(=O)NC(=O)NCc3ccco3)c2n1,0,1,-1,12,3,18
N#CCn1c(CCl)nc2ccccc2c1=O,-3,48*,-5,15,0,-12
O=C(Nc1nc(-c2ccco2)c(-c2ccco2)s1)C1CCC1,18,1,-5,61*,-1,20
Cc1ccc(C)c(NC(=O)/C(C#N)=C/c2cn(CC(=O)NCc3ccco3)c3ccccc23)c1,-15,-4,0,54*,-2,3
C=CCOc1c(Cl)cc(CNc2ccc(C)c(Cl)c2)cc1OC,0,-2,3,-25,.,18
